The list is not random: actives were taken first. Their share in the collection is about 3.9%.
CHRM1 agonist: activates human CHRM1 receptor | P11229 | CHO-K1 hM1, Fluo-8 calcium fluorescence, agonist mode; 0% DMSO, 100% acetylcholine EC100 | activation, % at 3 µM | 360,000 tested, 0.33% active | AID 588814;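 active means activation above the run's mean compound activation plus 3 SD, cut at about 16% in these data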;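 further: peak over basal fluorescence ratio within a 140 s kinetic read after compound addition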
TAAR1 antag: antagonists of human TAAR1. Q96RJ0. CHO RD-HGA16 TAAR1, Fluo-8 calcium fluorescence, antagonist. inhibition, % at 3 µM. 360,000 tested, 1.5% active. AID 624466;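 active means inhibition above a per-plate cutoff, the mean inhibition of test compounds on that plate plus 3 SD, cut at about 49% in these data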;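 further: 0% = DMSO plus EC80 beta-PEA response and 100% = DMSO alone without agonist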
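Test system – hTAAR1-expressing CHO RD-HGA16 cells, Gα16-coupled · Also added – β-PEA at EC80 concentration, post-compound challenge · Compound – 3 µM, single point · Incubation – dye loading 75 min at 37 °C, then 30 min room temperature · Measured by – Fluo-8 intracellular calcium dye fluorescence, real-time kinetic reads · Benchmarks – vehicle and agonist controls · Replicates – singlicate, one well per test compound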
CHRM1 antagonist: blocks human M1 muscarinic receptor; P11229; CHO-K1 hM1, Fluo-8 calcium fluorescence, ACh EC80 antagonist; inhibition, % at 3 µM; 360,000 tested, 1.3% active;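 active means percent inhibition above its own plate's cutoff, namely the mean of that plate's compound wells plus 3 SD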;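 further: peak over basal fluorescence ratio during 140 s after agonist addition; 0% = ACh EC80 plus DMSO and 100% = DMSO alone without agonist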
M1 PAM: potentiates human M1 receptor response to acetylcholine | CHO-K1 hM1, Fluo-8 calcium fluorescence, ACh EC20; 0% = ACh EC20, 100% = maximal ACh | activation, % at 3 µM | P11229 | 360,000 tested, 0.088% active; in the data active means activation above about 19%, passing the limit was not always enough
HTR2A ag: mouse HTR2A agonism via beta-arrestin recruitment; CHO-K1 mHTR2A beta-arrestin complementation, luminescence; percent of 30 µM serotonin response; P35363; 360,000 tested, 0.66% active; activation, % at 7.6 µM; AID 624169;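 active means activation above a run cutoff, the mean activation of all tested compounds plus 3 SD, cut at about 14% in these data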;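 further: 0% = plate median of compound wells and 100% = 30 µM serotonin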
Target sequence (P35363 whole entry, looked up): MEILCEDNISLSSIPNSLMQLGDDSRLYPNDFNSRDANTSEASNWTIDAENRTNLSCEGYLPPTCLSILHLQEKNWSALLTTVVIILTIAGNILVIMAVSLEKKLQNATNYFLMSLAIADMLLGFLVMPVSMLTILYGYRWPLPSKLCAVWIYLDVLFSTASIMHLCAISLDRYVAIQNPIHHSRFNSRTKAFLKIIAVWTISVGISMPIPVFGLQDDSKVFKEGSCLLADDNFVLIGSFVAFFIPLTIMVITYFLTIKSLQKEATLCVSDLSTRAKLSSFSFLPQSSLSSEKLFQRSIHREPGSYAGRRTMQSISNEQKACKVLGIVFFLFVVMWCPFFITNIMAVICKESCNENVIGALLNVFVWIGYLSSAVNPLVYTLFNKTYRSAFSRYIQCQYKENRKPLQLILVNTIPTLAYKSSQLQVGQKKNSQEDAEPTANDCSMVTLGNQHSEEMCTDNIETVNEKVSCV
TAAR1 ag: agonists of human TAAR1 | CHO RD-HGA16 TAAR1, Fluo-8 calcium fluorescence; vehicle wells 0%, saturating PEA agonist 100% | AID 624467 | 360,000 tested, 0.99% active | activation, % at 3 µM | Q96RJ0;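 active means activation above the mean activation of all test compounds in the run plus 3 SD, cut at about 38% in these data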
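Test system: RD-HGA16 (CHO) cells co-expressing Gα16 and hTAAR1; dosing: one-point dosing at 3 µM (nominal); timing: 17-24 h seeding, 75 min 37 °C dye, 30 min RT; signal: kinetic Fluo-8 calcium fluorescence; read-out basis: % activation relative to PEA EC100 response; controls: DMSO and PEA EC100; replicates: n 1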
The depositor's hits bear a star; nt = no result given.

SMILES	CHRM1 agonist	TAAR1 antag	CHRM1 antagonist	M1 PAM	HTR2A ag	TAAR1 ag
O=C(c1ccco1)c1cn(Cc2ccc(Cl)cc2)c2ccccc12	-2.4	17.5	18.6	-5.9	-5.6	6.4
C=CCCC1(CC(C)C)C(=O)NC(=S)NC1=O	-2.9	-14.3	-9.9	2.5	-1.9	0.5
CCN(CC)CCCOC(=O)C(OC)(c1ccccc1)c1ccccc1	-12.5	-13.5	98.8*	-36.4	-1.3	0.7
COC(=O)CCCNC(=O)CN1CC(c2ccccc2)CC1=O (configuration not stated)	-1.9	7.3	0.8	-0.4	2.4	6.0
O=c1[nH]c2ccccc2n1C1CCN(C(c2nnnn2C2CCCCC2)C2CC2)CC1 (configuration not stated)	13.8	52.0*	-19.9	9.0	11.4	58.1*
O=C1NC(=S)N(c2ccc(Cl)cc2)C(=O)/C1=C/N1CCN(C(=O)c2ccco2)CC1	0.0	4.9	11.7	-3.4	-2.5	38.5*
Cc1cccc(OP(=O)(Nc2cccnc2)Oc2cccc(C)c2)c1	-6.9	39.0	3.6	-11.7	-3.4	9.5
C[N+]12CCC(CC1)C(C(O)(c1ccccc1)c1cccs1)C2 (configuration not stated)	-8.3	-31.7	99.5*	-22.6	-3.9	13.3
CC[N+](C)(CC)CCCOC(=O)C(O)(c1ccccc1)C1CCCCC1 (configuration not stated)	-8.9	1.4	96.1*	-23.0	-0.3	3.1
CN1/C(=C\C=Nc2ccccc2)C(C)(C)c2ccccc21	-3.3	0.9	10.4	-5.1	3.1	14.3
O=C1NCN(c2ccccc2)C12CCN(C(c1nnnn1Cc1ccccc1)C1CC1)CC2 (configuration not stated)	-1.0	18.0	-11.2	-3.8	5.5	4.4
O=c1[nH]c2ccccc2n1C1CCN(C(c2cc3ccccc3o2)c2nnnn2-c2ccc3c(c2)OCCO3)CC1 (configuration not stated)	4.1	65.9*	-2.5	-4.9	4.0	16.4
Clc1ccccc1CNC1CN2CCC1CC2 (configuration not stated)	-10.0	-11.6	39.1*	-20.1	-2.6	3.0
CSCCC(c1nnnn1C1CCCCC1)N1CCC(n2c(=O)[nH]c3ccccc32)CC1 (configuration not stated)	-1.9	62.3*	33.7*	-16.4	8.0	19.6
CC(C)(C)c1ccc(C(=O)C2CCCN(Cc3ccon3)C2)cc1 (configuration not stated)	-11.3	-23.9	8.8	-19.8	0.3	4.3
C/C(=N\N1CCCCC1c1cccnc1)c1c(O)n(C2CCCCC2)c(=S)[nH]c1=O (configuration not stated)	-7.6	-10.3	-7.3	10.2	4.8	4.6
CCC[N+]12CCC(CC1)C(C(O)(c1ccccc1)c1ccccc1)C2 (configuration not stated)	-9.1	-26.9	60.1*	-24.2	-1.0	3.5
CC(C)(C)c1ccc(C(=O)C2CCCN(C3CCC3)C2)cc1 (configuration not stated)	-6.8	7.1	51.8*	-22.4	-6.8	2.8
CCOC(C(=O)OCCC[N+](C)(CC)CC)(c1ccccc1)c1ccccc1	-15.3	-9.2	97.8*	-35.2	7.2	10.8
N#CC(C#N)=C(C#N)c1ccc(Nc2ccccc2)cc1	-1.0	0.4	-12.1	4.7	2.0	0.7
CCOC(=O)C1(c2ccccc2)CCN(CCC(=O)Nc2cccc(Br)c2)CC1	1.9	50.1*	20.4	-14.7	-15.4	17.2
NP(=O)(Oc1ccccc1)Oc1ccccc1	-1.9	6.8	-7.3	3.1	-2.1	2.2
CCN(CC)c1ccc(CN2CC=C(c3ccc(F)cc3)CC2)cc1	-4.9	-11.8	36.9*	-22.5	-6.5	18.3
O=P1(Nc2ccc(F)cc2)COc2ccccc2OC1	-0.9	4.7	-0.7	-0.8	0.9	2.2
CCN(CC)S(=O)(=O)c1cc(NC(=O)C(C)N2CC=C(c3ccccc3)CC2)ccc1C (configuration not stated)	-14.9	4.0	37.2*	-27.6	13.5	0.2
SMILES	CHRM1 agonist	TAAR1 antag	CHRM1 antagonist	M1 PAM	HTR2A ag	TAAR1 ag
N#Cc1ccc(C(=O)N2Cc3cnnn3-c3ccccc3C2C#N)cc1 (configuration not stated)	-1.1	-33.1	-15.3	15.5	1.8	1.5
O=C(CN1CCCCC1)c1ccc(F)cc1	-2.8	-6.8	-10.3	6.2	-2.4	1.7
OC(c1cccc(Cl)c1)(c1cccc(Cl)c1)C1CN2CCC1CC2 (configuration not stated)	-9.3	29.6	98.5*	-30.8	-8.2	11.9
C[n+]1c(-c2ccccc2)cc(CCCCc2cc(-c3ccccc3)[n+](C)c(-c3ccccc3)c2)cc1-c1ccccc1	-4.9	-4.1	54.6*	-19.0	-5.6	-1.1
O=C(c1ccccc1)C(CN1CCCC1)c1ccccc1 (configuration not stated)	-6.5	-7.9	50.9*	-25.6	-1.4	0.8
Cc1nnc(SCc2nc3ccccc3c(=O)n2-c2ccccc2Cl)n1N	10.2	-5.8	-5.1	19.8	9.1	3.1
c1ccc(CNC2CN3CCC2CC3)cc1 (configuration not stated)	-8.6	-13.5	58.5*	-28.2	-0.3	0.6
COc1ccc(CCN)cc1S(N)(=O)=O	nt	-10.5	nt	nt	-1.5	0.8
CC1=[N+]([O-])C2(N)CCc3nonc3C2(O)C1 (configuration not stated)	-1.9	-6.7	-5.5	5.5	-1.8	1.9
COc1ccc(CN2CC=C(c3ccc(F)cc3)CC2)cc1Br	-7.4	-11.2	46.1*	-26.3	-0.8	0.2
O=c1[nH]c2ccccc2n1C1CCN(C(c2nnnn2Cc2ccccc2)C2CC2)CC1 (configuration not stated)	-0.7	63.1*	3.7	-4.4	1.4	17.2
O=c1c2ccccc2[se]n1-c1ccccc1	0.5	32.4	-23.5	-1.3	-7.8	41.3*
N#Cc1ccc2nc(-c3ccc(CN4CCC(n5c(=O)[nH]c6ccccc65)CC4)cc3)c(-c3ccccc3)nc2c1	nt	61.3*	nt	nt	2.0	2.2
CCN1C(=O)C(=Cc2ccc(N3CCOCC3)o2)C(=O)N(CC)C1=S	7.7	-2.0	15.8	-6.2	-1.8	40.0*
Fc1ccccc1CCNCc1cccc2ccccc12	-3.7	15.5	-0.1	0.7	2.1	8.1

Assay outcomes as filed in PubChem BioAssay.
